# Assay results published in ChEMBL document CHEMBL4014288, “Targeted Antibiotic Delivery: Selective Siderophore Conjugation with Daptomycin Confers Potent Activity against Multidrug Resistant Acinetobacter baumannii Both in Vitro and in Vivo” (J Med Chem, 2017).
# The source made the active and inactive calls. The rule behind the calls is not given here.
# Key:
# Mus musculus = test: Toxicity in ICR mouse at 250 mg/kg, iv after 21 to 22 days; assay type: organism-based; conditions: in vivo
# Acinetobacter baumannii [1] = test: Antibacterial activity against Acinetobacter baumannii ARC 5079 after 18 hrs by broth microdilution method; assay type: functional; conditions: ARC 5079, 18 h
# Acinetobacter baumannii [2] = test: Antibacterial activity against Acinetobacter baumannii ATCC 17961 infected in ICR mouse assessed as mouse survival rate at 5 mg/kg, iv administered at 30 mins and 24.5 hrs post infection measured 7 days post infection relative to vehicle-treated control; assay type: functional; conditions: ATCC 17961, iv
# Procedure, shortened: (§1)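 Sepsis model in 6- to 8-week-old female ICR mice infected intraperitoneally with A. baumannii ATCC 17961. Treatment given intravenously at 30 min and again at 24.5 h after infection, at 25, 10 or 5 mg/kg. Saline vehicle group as control. Five mice per dose group and six in the vehicle group. Read-out was survival.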
# Acinetobacter baumannii [3] = test: Antibacterial activity against Acinetobacter baumannii ARC 5081 after 18 hrs by broth microdilution method; assay type: functional; conditions: ARC 5081, 18 h
# Acinetobacter baumannii [4] = test: Antibacterial activity against Acinetobacter baumannii ATCC 17961 infected in ICR mouse assessed as mouse survival rate at 10 mg/kg, iv administered at 30 mins and 24.5 hrs post infection measured 7 days post infection relative to vehicle-treated control; assay type: functional; conditions: ATCC 17961, iv; procedure, shortened: as §1
# Pseudomonas aeruginosa = test: Antibacterial activity against Pseudomonas aeruginosa PAO1 after 18 hrs by broth microdilution method; assay type: functional; conditions: PAO1, 18 h
# Burkholderia multivorans = test: Antibacterial activity against Burkholderia multivorans AU0100 after 18 hrs by broth microdilution method; assay type: functional; conditions: AU0100, 18 h
# Acinetobacter baumannii [5] = test: Antibacterial activity against Acinetobacter baumannii ATCC BAA 1793 after 18 hrs by broth microdilution method; assay type: functional; conditions: ATCC BAA 1793, 18 h
# Escherichia coli = test: Antibacterial activity against Escherichia coli DCO after 18 hrs by broth microdilution method; assay type: functional
# Acinetobacter baumannii [6] = test: Antibacterial activity against Acinetobacter baumannii ATCC 17961 after 18 hrs by broth microdilution method; assay type: functional; conditions: ATCC 17961, 18 h
# Acinetobacter baumannii [7] = test: Antibacterial activity against Acinetobacter baumannii ATCC BAA 1800 after 18 hrs by broth microdilution method; assay type: functional; conditions: ATCC BAA 1800, 18 h
# Acinetobacter baumannii [8] = test: Antibacterial activity against Acinetobacter baumannii ARC 3486 after 18 hrs by broth microdilution method; assay type: functional; conditions: ARC 3486, 18 h
# Acinetobacter baumannii [9] = test: Antibacterial activity against Acinetobacter baumannii ATCC 19606 after 18 hrs by broth microdilution method; assay type: functional; conditions: ATCC 19606, 18 h
# Staphylococcus aureus [10] = test: Antibacterial activity against Staphylococcus aureus ATCC 11632 after 18 hrs by broth microdilution method; assay type: functional; conditions: ATCC 11632, 18 h
# Acinetobacter baumannii [11] = test: Antibacterial activity against Acinetobacter baumannii ARC 3484 after 18 hrs by broth microdilution method; assay type: functional; conditions: ARC 3484, 18 h
# Acinetobacter baumannii [12] = test: Antibacterial activity against Acinetobacter baumannii ATCC BAA 1797 after 18 hrs by broth microdilution method; assay type: functional; conditions: ATCC BAA 1797, 18 h
# Acinetobacter baumannii [13] = test: Antibacterial activity against Acinetobacter baumannii ATCC 17961 infected in ICR mouse assessed as mouse survival rate at 25 mg/kg, iv administered at 30 mins and 24.5 hrs post infection measured 7 days post infection relative to vehicle-treated control; assay type: functional; conditions: ATCC 17961, iv; procedure, shortened: as §1
# Acinetobacter baumannii [14] = test: Antibacterial activity against Acinetobacter baumannii ATCC BAA 1710 after 18 hrs by broth microdilution method; assay type: functional; conditions: ATCC BAA 1710, 18 h
# Staphylococcus aureus [15] = test: Antibacterial activity against Staphylococcus aureus SG511 after 18 hrs by broth microdilution method; assay type: functional; conditions: SG511, 18 h
# [16] = Binding affinity to ferric ion
# [17] = Binding affinity to ferric ion at 5 mg after 18 hrs by LC-MS analysis
# Procedure, shortened: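 Ferric complex made by adding Fe(acac)3 (1.1 mg) in MeOH (1 mL) to conjugate (5.0 mg) in MeOH (1 mL). Analysed by LC on a C18 column (2.2 μm particles) at 40 °C, with a water/acetonitrile mobile phase. UV-vis diode-array detection over 190−400 nm, plus MS.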
# Acinetobacter baumannii [18] = test: Antibacterial activity against Acinetobacter baumannii ATCC 17961 infected in ICR mouse assessed as mouse survival rate at 50 mg/kg, iv administered at 30 mins and 24.5 hrs post infection measured 7 days post infection; assay type: functional, organism-based
# Procedure, shortened: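 Female ICR mice, 6 to 8 weeks old, infected intraperitoneally with A. baumannii ATCC 17961 (sepsis model). Treatments were given intravenously at 30 min and 24.5 h after infection, with saline as vehicle. Survival was scored as the fraction of mice alive per group (3 to 6 mice per group).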
SMILES,MIC (Acinetobacter baumannii [1]) [µM],MIC (Acinetobacter baumannii [3]) [µM],MIC (Pseudomonas aeruginosa) [µM],MIC (Burkholderia multivorans) [µM],MIC (Acinetobacter baumannii [5]) [µM],MIC (Escherichia coli) [µM],MIC (Acinetobacter baumannii [6]) [µM],MIC (Acinetobacter baumannii [7]) [µM],MIC (Acinetobacter baumannii [8]) [µM],MIC (Acinetobacter baumannii [9]) [µM],MIC (Staphylococcus aureus [10]) [µM],MIC (Acinetobacter baumannii [11]) [µM],MIC (Acinetobacter baumannii [12]) [µM],MIC (Acinetobacter baumannii [14]) [µM],MIC (Staphylococcus aureus [15]) [µM],also measured
CCCCCCCCCC(=O)N[C@@H](Cc1c[nH]c2ccccc12)C(=O)N[C@H](CC(N)=O)C(=O)N[C@@H](CC(=O)O)C(=O)N[C@@H]1C(=O)NCC(=O)N[C@@H](CCCNC(=O)CCCC(=O)N(O)CCCCCNC(=O)CCC(=O)N(CCCCNC(=O)c2cccc(O)c2O)CCCNC(=O)c2cccc(O)c2O)C(=O)N[C@@H](CC(=O)O)C(=O)N[C@H](C)C(=O)N[C@@H](CC(=O)O)C(=O)NCC(=O)N[C@H](CO)C(=O)N[C@@H]([C@@H](C)CC(=O)O)C(=O)N[C@@H](CC(=O)c2ccccc2N)C(=O)O[C@@H]1C [listing 1 of 2 here],–,–,–,–,–,–,–,–,–,–,–,–,–,–,–,Activity (Mus musculus): Non-Toxic
CCCCCCCCCC(=O)N[C@@H](Cc1c[nH]c2ccccc12)C(=O)N[C@H](CC(N)=O)C(=O)N[C@@H](CC(=O)O)C(=O)N[C@@H]1C(=O)NCC(=O)N[C@@H](CCCNC(=O)CCCC(=O)N(O)CCCCCNC(=O)CCC(=O)N(CCCCNC(=O)c2cccc(O)c2O)CCCNC(=O)c2cccc(O)c2O)C(=O)N[C@@H](CC(=O)O)C(=O)N[C@H](C)C(=O)N[C@@H](CC(=O)O)C(=O)NCC(=O)N[C@H](CO)C(=O)N[C@@H]([C@@H](C)CC(=O)O)C(=O)N[C@@H](CC(=O)c2ccccc2N)C(=O)O[C@@H]1C [listing 2 of 2 here],0.8,0.4,> 100,> 100,0.8,> 100,0.4,0.8,0.4,0.8,12.5,0.4,0.8,0.8,6,survival at 5 mg/kg (Acinetobacter baumannii [2]): 20%; survival at 10 mg/kg (Acinetobacter baumannii [4]): 80%; survival at 25 mg/kg (Acinetobacter baumannii [13]): 80%
CCCCCCCCCC(=O)N[C@@H](Cc1c[nH]c2ccccc12)C(=O)N[C@@H](CC(N)=O)C(=O)N[C@@H](CC(=O)O)C(=O)N[C@@H]1C(=O)NCC(=O)N[C@@H](CCCNC(=O)CCCC(=O)N(CCCCCNC(=O)CCC(=O)N(CCCCNC(=O)c2cccc(OCc3ccccc3)c2OCc2ccccc2)CCCNC(=O)c2cccc(OCc3ccccc3)c2OCc2ccccc2)OCc2ccccc2)C(=O)N[C@@H](CC(=O)O)C(=O)N[C@H](C)C(=O)N[C@@H](CC(=O)O)C(=O)NCC(=O)N[C@H](CO)C(=O)N[C@@H]([C@@H](C)CC(=O)O)C(=O)N[C@@H](CC(=O)c2ccccc2N)C(=O)O[C@@H]1C,> 50,> 50,–,–,> 50,–,> 50,> 50,> 50,> 50,–,> 50,> 50,> 50,–,Activity [16]: inactive
CCCCCCCCCC(=O)N[C@@H](Cc1c[nH]c2ccccc12)C(=O)N[C@@H](CC(N)=O)C(=O)N[C@@H](CC(=O)O)C(=O)N[C@@H]1C(=O)NCC(=O)N[C@@H](CCCNC(=O)CCCC(=O)N(O)CCCCCNC(=O)CCC(=O)N(CCCCNC(=O)c2cccc(O)c2O)CCCNC(=O)c2cccc(O)c2O)C(=O)N[C@@H](CC(=O)O)C(=O)N[C@H](C)C(=O)N[C@@H](CC(=O)O)C(=O)NCC(=O)N[C@H](CO)C(=O)N[C@@H]([C@@H](C)CC(=O)O)C(=O)N[C@@H](CC(=O)c2ccccc2N)C(=O)O[C@@H]1C,–,–,–,–,–,–,–,–,–,–,–,–,–,–,–,Activity [17]: Active
NCC[C@H](O)C(=O)N[C@@H]1C[C@H](N)[C@@H](O[C@H]2O[C@H](CN)[C@@H](O)[C@H](O)[C@H]2O)[C@H](O)[C@H]1O[C@H]1O[C@H](CO)[C@@H](O)[C@H](N)[C@H]1O [AMIKACIN],> 50,> 50,–,–,> 50,–,1.7,> 50,> 50,3.4,–,> 27,27,> 50,–,–
O=C(O)c1cn(C2CC2)c2cc(N3CCNCC3)c(F)cc2c1=O [CIPROFLOXACIN],> 25,> 25,0.5,> 25,> 25,0.5,0.2,> 25,> 25,0.8,0.5,> 25,> 25,> 25,0.5,–
CCCCCCCCCC(=O)N[C@@H](Cc1c[nH]c2ccccc12)C(=O)N[C@@H](CC(N)=O)C(=O)N[C@@H](CC(=O)O)C(=O)N[C@@H]1C(=O)NCC(=O)N[C@@H](CCCN)C(=O)N[C@@H](CC(=O)O)C(=O)N[C@H](C)C(=O)N[C@@H](CC(=O)O)C(=O)NCC(=O)N[C@H](CO)C(=O)N[C@@H]([C@H](C)CC(=O)O)C(=O)N[C@@H](CC(=O)c2ccccc2N)C(=O)O[C@@H]1C [DAPTOMYCIN],> 100,> 100,> 100,> 100,> 100,> 100,> 100,> 100,> 100,–,0.4,> 100,> 100,> 100,0.05,Activity (Acinetobacter baumannii [18]): inactive
